Assay results from ChEMBL document CHEMBL5303300, “EUbOPEN Chemogenomics Library - Multiplex” (2023).
Where “and” joins values, the source holds several entries; their conditions need not be identical. Equal entries are not always repeated.

Test system: HEK-293T
Experiment: Multiplex assay against HEK293T
Assay type: toxicity, cell-based
Conditions: human, number of replicates 2
Summary of the method: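 With compound added, live cells were imaged on a CQ1 microscope at 37°C and 5% CO2; staining with Hoechst33342, BioTracker Green Microtubule Cytoskeleton Dye, MitoTracker Red and Annexin V Alexa Fluor 680 had been done at seeding. The CellPathfinder machine-learning gating scheme split cells into Hoechst high-intensity objects or normal cells, normal cells into healthy, pyknosed or fragmented nuclei, and pyknosed cells into mitotic or apoptotic. The tubulin, mitochondrial-mass and membrane-permeability phenotypes are per cents of healthy-nucleus cells.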

[1] = 12 h, 10 µM, compound concentration 10 uM
[2] = 24 h, 10 µM, compound concentration 10 uM
[3] = 48 h, 10 µM, compound concentration 10 uM
[4] = 12 h, 1 µM, compound concentration 1 uM
[5] = 24 h, 1 µM, compound concentration 1 uM
[6] = 48 h, 1 µM, compound concentration 1 uM

SMILES: CC(=O)O[C@H]1C(=O)[C@@]2(C)[C@H]([C@H](OC(=O)c3ccccc3)[C@]3(O)C[C@H](OC(=O)[C@H](O)[C@@H](NC(=O)c4ccccc4)c4ccccc4)C(C)=C1C3(C)C)[C@]1(OC(C)=O)CO[C@@H]1C[C@@H]2O [PACLITAXEL]
- Population Apoptotic (%) [1]: 60% and 50% and 49% and 45%
- Population Fragmented Nuclei (%) [1]: 3% and 1% and 2%
- Population Healthy Nuclei (%) [1]: 74% and 80% and 77%
- Population Hoechst High Intensity Objects (%) [1]: 6% and 9% and 5% and 7%
- Population Membrane Permeable-Phenotype (%) [1]: 0%
- Population Mitochondria Different-Phenotype (%) [1]: 48% and 39% and 43% and 50%
- Population Mitotic Cells (%) [1]: 39% and 49% and 50% and 54%
- Population Normal (%) [1]: 93% and 90% and 94% and 92%
- Population Pyknosed Nuclei (%) [1]: 22% and 17% and 20%
- Population Tubulin-Different-Phenotype (%) [1]: 52% and 56% and 58% and 57%
- Total Cell Count [1]: 418 and 518 and 523 and 401
- Population Apoptotic (%) [2]: 65% and 51% and 71% and 68%
- Population Fragmented Nuclei (%) [2]: 3% and 4% and 2%
- Population Healthy Nuclei (%) [2]: 81% and 82% and 77%
- Population Hoechst High Intensity Objects (%) [2]: 9% and 12% and 10% and 8%
- Population Membrane Permeable-Phenotype (%) [2]: 0%
- Population Mitochondria Different-Phenotype (%) [2]: 45% and 43% and 58%
- Population Mitotic Cells (%) [2]: 35% and 48% and 28% and 31%
- Population Normal (%) [2]: 90% and 87% and 89% and 91%
- Population Pyknosed Nuclei (%) [2]: 15% and 14% and 18%
- Population Tubulin-Different-Phenotype (%) [2]: 56% and 47%
- Total Cell Count [2]: 442 and 490 and 384 and 517
- Population Apoptotic (%) [3]: 71% and 81% and 64% and 73%
- Population Fragmented Nuclei (%) [3]: 3% and 2% and 4%
- Population Healthy Nuclei (%) [3]: 88% and 89% and 84% and 83%
- Population Hoechst High Intensity Objects (%) [3]: 11% and 9%
- Population Membrane Permeable-Phenotype (%) [3]: 0%
- Population Mitochondria Different-Phenotype (%) [3]: 44% and 41% and 50%
- Population Mitotic Cells (%) [3]: 28% and 18% and 35% and 26%
- Population Normal (%) [3]: 88% and 90%
- Population Pyknosed Nuclei (%) [3]: 7% and 10% and 13%
- Population Tubulin-Different-Phenotype (%) [3]: 59% and 58% and 62%
- Total Cell Count [3]: 478 and 469 and 500 and 350

SMILES: CS(=O)(=O)c1ccc(C(=O)Nc2cccc(COc3cc(F)c(Br)cc3CN3CC[C@H](O)C3)c2)c(Cl)c1.O=CO
- Population Apoptotic (%) [4]: 58% and 54%
- Population Pyknosed Nuclei (%) [4]: 13% and 21%
- Total Cell Count [4]: 586 and 531
- Population Apoptotic (%) [1]: 57% and 73%
- Population Mitotic Cells (%) [1]: 42%
- Population Pyknosed Nuclei (%) [1]: 11% and 17%
- Total Cell Count [1]: 505 and 443
- Population Apoptotic (%) [5]: 53% and 54%
- Population Mitotic Cells (%) [5]: 46%
- Population Pyknosed Nuclei (%) [5]: 11% and 10%
- Total Cell Count [5]: 800 and 910
- Population Apoptotic (%) [2]: 65% and 73%
- Population Mitotic Cells (%) [2]: 34%
- Population Pyknosed Nuclei (%) [2]: 16% and 13%
- Total Cell Count [2]: 426 and 549
- Population Apoptotic (%) [6]: 18% and 28%
- Population Mitotic Cells (%) [6]: 81% and 71%
- Population Pyknosed Nuclei (%) [6]: 3% and 4%
- Total Cell Count [6]: 2227 and 1546
- Population Apoptotic (%) [3]: 61% and 60%
- Population Mitotic Cells (%) [3]: 38% and 39%
- Population Pyknosed Nuclei (%) [3]: 10% and 8%
- Total Cell Count [3]: 595 and 738

SMILES: COc1ccncc1C(=O)NC(=O)Nc1ccc(-c2ccccc2)c(C(F)(F)F)c1
- Population Apoptotic (%) [4]: 56% and 45%
- Population Fragmented Nuclei (%) [4]: 2% and 4%
- Population Healthy Nuclei (%) [4]: 87% and 84%
- Population Hoechst High Intensity Objects (%) [4]: 7% and 8%
- Population Membrane Permeable-Phenotype (%) [4]: 2% and 3%
- Population Mitochondria Different-Phenotype (%) [4]: 23% and 12%
- Population Mitotic Cells (%) [4]: 43% and 54%
- Population Normal (%) [4]: 93% and 91%
- Population Pyknosed Nuclei (%) [4]: 10% and 11%
- Population Tubulin-Different-Phenotype (%) [4]: 55% and 46%
- Total Cell Count [4]: 543 and 715
- Population Apoptotic (%) [1]: 49% and 44%
- Population Fragmented Nuclei (%) [1]: 3% and 4%
- Population Healthy Nuclei (%) [1]: 81% and 84%
- Population Hoechst High Intensity Objects (%) [1]: 7%
- Population Membrane Permeable-Phenotype (%) [1]: 2%
- Population Mitochondria Different-Phenotype (%) [1]: 28% and 21%
- Population Mitotic Cells (%) [1]: 50% and 55%
- Population Normal (%) [1]: 92%
- Population Pyknosed Nuclei (%) [1]: 14% and 11%
- Population Tubulin-Different-Phenotype (%) [1]: 66% and 52%
- Total Cell Count [1]: 484 and 596
- Population Apoptotic (%) [5]: 43% and 39%
- Population Fragmented Nuclei (%) [5]: 3% and 5%
- Population Healthy Nuclei (%) [5]: 88% and 86%
- Population Hoechst High Intensity Objects (%) [5]: 6% and 9%
- Population Membrane Permeable-Phenotype (%) [5]: 2%
- Population Mitochondria Different-Phenotype (%) [5]: 4% and 6%
- Population Mitotic Cells (%) [5]: 56% and 60%
- Population Normal (%) [5]: 93% and 90%
- Population Pyknosed Nuclei (%) [5]: 7%
- Population Tubulin-Different-Phenotype (%) [5]: 33% and 30%
- Total Cell Count [5]: 828 and 1052
- Population Apoptotic (%) [2]: 61% and 41%
- Population Fragmented Nuclei (%) [2]: 8% and 6%
- Population Healthy Nuclei (%) [2]: 82% and 85%
- Population Hoechst High Intensity Objects (%) [2]: 9% and 8%
- Population Membrane Permeable-Phenotype (%) [2]: 2%
- Population Mitochondria Different-Phenotype (%) [2]: 11% and 7%
- Population Mitotic Cells (%) [2]: 38% and 58%
- Population Normal (%) [2]: 90% and 91%
- Population Pyknosed Nuclei (%) [2]: 9% and 8%
- Population Tubulin-Different-Phenotype (%) [2]: 38% and 32%
- Total Cell Count [2]: 722 and 835
- Population Apoptotic (%) [6]: 8% and 9%
- Population Fragmented Nuclei (%) [6]: 11%
- Population Healthy Nuclei (%) [6]: 85%
- Population Hoechst High Intensity Objects (%) [6]: 9%
- Population Membrane Permeable-Phenotype (%) [6]: 5% and 4%
- Population Mitochondria Different-Phenotype (%) [6]: 0%
- Population Mitotic Cells (%) [6]: 91% and 90%
- Population Normal (%) [6]: 90%
- Population Pyknosed Nuclei (%) [6]: 3%
- Population Tubulin-Different-Phenotype (%) [6]: 14% and 12%
- Total Cell Count [6]: 2070 and 2556
- Population Apoptotic (%) [3]: 26% and 21%
- Population Fragmented Nuclei (%) [3]: 11% and 12%
- Population Healthy Nuclei (%) [3]: 84%
- Population Hoechst High Intensity Objects (%) [3]: 7% and 8%
- Population Membrane Permeable-Phenotype (%) [3]: 4% and 6%
- Population Mitochondria Different-Phenotype (%) [3]: 1%
- Population Mitotic Cells (%) [3]: 73% and 78%
- Population Normal (%) [3]: 92% and 91%
- Population Pyknosed Nuclei (%) [3]: 4% and 3%
- Population Tubulin-Different-Phenotype (%) [3]: 23% and 19%
- Total Cell Count [3]: 1542 and 1838
